According to BindingDB's records for doi:10.1021/jm015578d (Sapienza University of Rome, 2002):

Molecular target: T1, Amine oxidase [flavin-containing] A (Bos taurus, UniProt P21398)
T1 sequence (P21398 whole entry): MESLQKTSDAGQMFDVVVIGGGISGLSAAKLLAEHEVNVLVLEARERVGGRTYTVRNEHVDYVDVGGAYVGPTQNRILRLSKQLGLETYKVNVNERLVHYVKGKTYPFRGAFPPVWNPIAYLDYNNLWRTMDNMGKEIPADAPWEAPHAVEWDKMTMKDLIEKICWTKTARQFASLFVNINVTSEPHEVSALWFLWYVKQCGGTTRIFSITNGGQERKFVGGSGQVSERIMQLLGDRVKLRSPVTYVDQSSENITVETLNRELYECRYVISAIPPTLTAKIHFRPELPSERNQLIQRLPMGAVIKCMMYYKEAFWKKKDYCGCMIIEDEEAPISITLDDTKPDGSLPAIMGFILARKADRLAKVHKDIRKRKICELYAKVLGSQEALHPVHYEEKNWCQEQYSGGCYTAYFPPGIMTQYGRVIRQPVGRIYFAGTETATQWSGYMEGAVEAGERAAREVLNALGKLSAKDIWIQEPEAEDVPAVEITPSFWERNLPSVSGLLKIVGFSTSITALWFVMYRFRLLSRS
Assay: Inhibition of bovine brain mitochondrial Monoamine oxidase A (MAO-A) compared to toloxatone
How it was run: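 Bovine brain mitochondria were isolated by the Basford method. To isolate MAO-A, fractions were preincubated 30 min at 38 °C with 1 μM L-deprenyl. Inhibitors in DMSO were preincubated 30 min, then kynuramine substrate was added, with 30 min further incubation. Product was read fluorimetrically and Ki values derived.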

Ki: 0.27 µM
SMILES: O=C1O[C@@H](CO)CN1n1cccc1
